What was measured:
ATH-8 cell line [1] = assay: Compound was evaluated for cytotoxicity by HIV cytopathic effect assay performed with ATH8 cells at a concentration of 50(uM); assay type: functional, Homo sapiens
Method in brief: (§1)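 Uninfected control ATH8 cells (2×10^5) were polybrene-treated and cultured in 2 mL IL-2-containing medium with or without compound at 37 °C in 5% CO2. Viable cells were counted by trypan blue exclusion on a hemocytometer at days 5–7. % cytotoxicity = 100 × [1 − (viable cells with nucleoside ÷ viable cells cultured alone)].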

ATH-8 cell line [2] = assay: Compound was evaluated for cytotoxicity by HIV cytopathic effect assay performed with ATH8 cells at a concentration of 1(uM); assay type: functional, Homo sapiens; method in brief: as §1
[3] = Compound was evaluated for the protective effect against HTLV-III/LAV (HIV) pathogenesis at a concentration of 1(uM); assay type: functional
Method in brief: (§2)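 ATH8 cells (2×10^5) were polybrene-treated, then exposed to HTLV-IIIB (2000 virus particles/cell) for 45 min. They were resuspended in 2 mL IL-2-containing medium with or without compound and incubated at 37 °C in 5% CO2. Viable cells were counted by trypan blue exclusion on days 5–7. % protection compared infected treated, infected untreated, and uninfected cells.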

[4] = Compound was evaluated for the protective effect against HTLV-III/LAV (HIV) pathogenesis at a concentration of 10(uM); assay type: functional; method in brief: as §2
ATH-8 cell line [5] = assay: (§3) Compound was evaluated for cytotoxicity by HIV cytopathic effect assay performed with ATH8 cells at a concentration of 10(uM); assay type: functional, Homo sapiens; method in brief: as §1
[6] = Compound was evaluated for the protective effect against HTLV-III/LAV (HIV) pathogenesis at a concentration of 50(uM); assay type: functional; method in brief: as §2
ATH-8 cell line [7] = assay: Compound was evaluated for cytotoxicity by HIV cytopathic effect assay performed with ATH8 cells at a concentration of 0.05(uM); assay type: functional, Homo sapiens; method in brief: as §1
[8] = Compound was evaluated for the protective effect against HTLV-III/LAV (HIV) pathogenesis at a concentration of 0.5(uM); assay type: functional; method in brief: as §2
[9] = Compound was evaluated for the protective effect against HTLV-III/LAV (HIV) pathogenesis at a concentration of 5(uM); assay type: functional; method in brief: as §2
ATH-8 cell line [10] = assay: Compound was evaluated for cytotoxicity by HIV cytopathic effect assay performed with ATH8 cells at a concentration of 0.5(uM); assay type: functional, Homo sapiens; method in brief: as §1
[11] = Compound was evaluated for the protective effect against HTLV-III/LAV (HIV) pathogenesis at a concentration of 0.05(uM); assay type: functional; method in brief: as §2
ATH-8 cell line [12] = assay: Compound was evaluated for cytotoxicity by HIV cytopathic effect assay performed with ATH8 cells at a concentration of 5(uM); assay type: functional, Homo sapiens; method in brief: as §1
[13] = Compound was evaluated for the protective effect against HTLV-III/LAV (HIV) pathogenesis at a concentration of 2(uM); assay type: functional; method in brief: as §2
ATH-8 cell line [14] = assay: Compound was evaluated for cytotoxicity by HIV cytopathic effect assay performed with ATH8 cells at a concentration of 2(uM); assay type: functional, Homo sapiens; method in brief: as §1
ATH-8 cell line [15] = assay: Compound was evaluated for cytotoxicity by HIV cytopathic effect assay performed with ATH8 cells at a concentration of 200(uM); assay type: functional, Homo sapiens; method in brief: as §1
[16] = Compound was evaluated for the protective effect against HTLV-III/LAV (HIV) pathogenesis at a concentration of 30(uM); assay type: functional; method in brief: as §2
[17] = Compound was evaluated for the protective effect against HTLV-III/LAV (HIV) pathogenesis at a concentration of 200(uM); assay type: functional; method in brief: as §2
ATH-8 cell line [18] = assay: Compound was evaluated for cytotoxicity by HIV cytopathic effect assay performed with ATH8 cells at a concentration of 30(uM); assay type: functional, Homo sapiens; method in brief: as §1
[19] = Compound was evaluated for the protective effect against HTLV-III/LAV (HIV) pathogenesis at a concentration of 100(uM); assay type: functional; method in brief: as §2
ATH-8 cell line [20] = assay: Compound was evaluated for cytotoxicity by HIV cytopathic effect assay performed with ATH8 cells at a concentration of 100(uM); assay type: functional, Homo sapiens; method in brief: as §1
ATH-8 cell line [21] = assay: Compound was evaluated for cytotoxicity by HIV cytopathic effect assay performed with ATH8 cells at a concentration of 2000(uM); assay type: functional, Homo sapiens; method in brief: as §1
[22] = Compound was evaluated for the protective effect against HTLV-III/LAV (HIV) pathogenesis at a concentration of 2000(uM); assay type: functional; method in brief: as §2
[23] = Compound was evaluated for the protective effect against HTLV-III/LAV (HIV) pathogenesis at a concentration of 500(uM); assay type: functional; method in brief: as §2
ATH-8 cell line [24] = assay: as §3; assay type: functional; method in brief: as §1
ATH-8 cell line [25] = assay: Compound was evaluated for cytotoxicity by HIV cytopathic effect assay performed with ATH8 cells at a concentration of 500(uM); assay type: functional, Homo sapiens; method in brief: as §1
[26] = Compound was evaluated for the protective effect against HTLV-III/LAV (HIV) pathogenesis at a concentration of 1000(uM); assay type: functional; method in brief: as §2
ATH-8 cell line [27] = assay: Compound was evaluated for cytotoxicity by HIV cytopathic effect assay performed with ATH8 cells at a concentration of 1000(uM); assay type: functional, Homo sapiens; method in brief: as §1

SMILES | Cytotoxicity (ATH-8 cell line [1]) | Cytotoxicity (ATH-8 cell line [2]) | Protective effect [3] | Protective effect [4] | Cytotoxicity (ATH-8 cell line [5]) | Protective effect [6] | Protective effect [8] | Protective effect [9] | Cytotoxicity (ATH-8 cell line [10]) | Cytotoxicity (ATH-8 cell line [12]) | Cytotoxicity (ATH-8 cell line [15]) | Protective effect [17] | Protective effect [19] | Cytotoxicity (ATH-8 cell line [20]) | further results
Nc1ncn(C2CCC(CO)O2)c(=O)n1 (stereo unspecified) | 62% | 13% | 16% | 58% | 19% | 38% | – | – | – | – | – | – | – | – | –
Nc1ccn([C@H]2CC[C@@H](CO)O2)c(=O)n1 [ZALCITABINE] | 30% | – | – | – | – | 77% | 97% | 100% | 0% | 0% | – | – | – | – | Cytotoxicity (ATH-8 cell line [7]): 0%; Protective effect [11]: 18%
N.N.Nc1ccn(C2CCC(COP(=O)(O)O)O2)c(=O)n1 (stereo unspecified) | – | – | – | 74% | 0% | – | 13% | – | 0% | – | – | – | – | – | Protective effect [13]: 9%; Cytotoxicity (ATH-8 cell line [14]): 7%
Nc1nc(=O)n(C2CCC(CO)O2)cc1Br (stereo unspecified) | – | 14% | 6% | 8% | 14% | – | – | – | – | – | 0% | 0% | – | – | Protective effect [16]: 5%; Cytotoxicity (ATH-8 cell line [18]): 2%
Nc1ncnc2c1ncn2[C@H]1CC[C@@H](CO)O1 | 0% | 0% | 42% | 100% | 0% | 100% | – | 98% | – | 6% | 0% | 100% | 100% | 0% | –
Nc1nc(=O)n([C@@H]2CC[C@H](CO)O2)cc1F | 9% | – | – | – | – | 88% | 100% | 100% | 0% | 0% | – | – | – | – | Cytotoxicity (ATH-8 cell line [7]): 5%; Protective effect [11]: 5%
Cc1cn(C2CCC(CO)O2)c(=O)nc1N (stereo unspecified) | – | – | – | 7% | 27% | – | – | – | – | – | – | – | 3% | 44% | Protective effect [13]: 2%; Cytotoxicity (ATH-8 cell line [14]): 23%
Cc1cn([C@H]2C=C[C@@H](CO)O2)c(=O)[nH]c1=O [STAVUDINE] | 8% | – | – | 3% | – | 9% | – | – | – | – | 6% | 77% | 19% | 13% | Cytotoxicity (ATH-8 cell line [21]): 53%; Protective effect [22]: 43%; Protective effect [23]: 68%; Cytotoxicity (ATH-8 cell line [24]): 8%; Cytotoxicity (ATH-8 cell line [25]): 30%; Protective effect [26]: 46%; Cytotoxicity (ATH-8 cell line [27]): 40%
Nc1ncnc2c1ncn2C1CCC(COP(=O)([O-])[O-])O1.[Na+].[Na+] (stereo unspecified) | 4% | 2% | 25% | 100% | 6% | 83% | – | 91% | – | 10% | 5% | 100% | 100% | 0% | –
Cc1cn(C2CCC(COP(=O)([O-])[O-])O2)c(=O)[nH]c1=O.[Na+].[Na+] (stereo unspecified) | 9% | – | – | 7% | 9% | 18% | – | – | – | – | 10% | 15% | – | – | –
